This note sets out measurements from ChEMBL document CHEMBL3856268 (J Med Chem, 2016).

What is called inhibition is the change of the read-out against control, counted positive when it falls. The term IC50 denotes the concentration needed to halve the response being measured.

Data set [1] concerns the target T1, NAD-dependent protein deacetylase sirtuin-1 (Homo sapiens) (UniProt Q96EB6).
T1 sequence (whole entry): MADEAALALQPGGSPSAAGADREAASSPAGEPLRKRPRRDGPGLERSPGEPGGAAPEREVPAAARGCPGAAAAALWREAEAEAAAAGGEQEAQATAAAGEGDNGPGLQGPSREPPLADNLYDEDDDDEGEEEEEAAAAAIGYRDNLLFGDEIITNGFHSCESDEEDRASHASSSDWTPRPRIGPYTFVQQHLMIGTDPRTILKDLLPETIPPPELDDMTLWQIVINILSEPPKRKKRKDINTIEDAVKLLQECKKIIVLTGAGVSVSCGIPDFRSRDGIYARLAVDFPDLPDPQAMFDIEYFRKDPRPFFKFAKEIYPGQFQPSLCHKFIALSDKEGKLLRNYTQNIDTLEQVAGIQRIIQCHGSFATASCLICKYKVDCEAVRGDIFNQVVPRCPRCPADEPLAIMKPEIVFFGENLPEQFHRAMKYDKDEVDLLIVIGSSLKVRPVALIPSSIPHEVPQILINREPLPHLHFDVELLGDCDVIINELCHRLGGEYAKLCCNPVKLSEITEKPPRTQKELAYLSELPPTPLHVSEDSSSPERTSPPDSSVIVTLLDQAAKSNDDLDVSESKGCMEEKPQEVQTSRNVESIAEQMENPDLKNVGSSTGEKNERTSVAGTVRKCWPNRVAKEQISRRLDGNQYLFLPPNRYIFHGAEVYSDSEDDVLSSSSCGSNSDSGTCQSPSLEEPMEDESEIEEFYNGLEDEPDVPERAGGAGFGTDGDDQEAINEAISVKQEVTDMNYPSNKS
Briefly: Inhibition of 50 nM N-terminal His6-tagged recombinant human SIRT1 expressed in Escherichia coli at 100 uM using RHKK(Ac)W-NH2 as substrate after 30 mins by UV detection-based HPLC method. In a few lines: (§1)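 SIRT1 (Sigma stock ~6 μM, 10% glycerol, no BSA) freshly diluted in 50 mM Tris-HCl/Tris pH 8.0. Mixture: 200 μM NAD+, 100 μM RHKK(Ac)W-NH2, 1% DMSO, optional additive (Triton X-100 0.01% v:v; BSA 1 mg/mL). Reaction started by enzyme without preincubation, run at 37 °C with conversion kept at 1–10% (30 min at 50 nM, 1 h at 25 nM, 5–10 min at 250 nM). Read-out: C18 HPLC, UV 220 nm, percent conversion from peak areas.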

Data set [2] addresses T1, NAD-dependent protein deacetylase sirtuin-1 (Homo sapiens). Description: Activation of 25 nM N-terminal His6-tagged recombinant human SIRT1 expressed in Escherichia coli at 100 uM using RHKK(Ac)W-NH2 as substrate after 1 hr in presence of 0.01% TX-100 by UV detection-based HPLC method relative to control. The essentials: as §1
The target is the same in data set [3]. Briefly: Activation of 50 nM N-terminal His6-tagged recombinant human SIRT1 expressed in Escherichia coli at 100 uM using RHKK(Ac)W-NH2 as substrate after 30 mins in presence of 0.01% TX-100 by UV detection-based HPLC method relative to control. In a few lines:
as §1

For data set [4] the target is unchanged. As to conditions: 1 uM.
The target is the same in data set [5]. As to conditions: 1 uM. The source holds these as a separate data set.
Data set [6] shares this target. As to conditions: 1 uM. This is another data set of the same source.
Data set [7] has the same target. Description: Binding affinity to 25 to 100 nM N-terminal His6-tagged recombinant human SIRT1 expressed in Escherichia coli at 100 uM by 1H NMR method.
Data set [8] shares this target. Description: Activation of 8 nM N-terminal His6-tagged recombinant human SIRT1 expressed in Escherichia coli at 100 uM using RHKK(Ac)W-NH2 as substrate in presence of 0.01% TX-100 by UV detection-based HPLC method relative to control. In a few lines: (§2)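 Same SIRT1 HPLC deacetylation assay: 50 mM Tris-HCl/Tris pH 8.0, 200 μM NAD+, 100 μM RHKK(Ac)W-NH2, 1% DMSO. Started by enzyme addition, 37 °C. Deacetylated product separated by C18 HPLC, detected at 220 nm, and conversion computed from peak areas.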

The target is the same in data set [9]. Briefly: Activation of 25 nM N-terminal His6-tagged recombinant human SIRT1 expressed in Escherichia coli at 100 uM using RHKK(Ac)W-NH2 as substrate after 1 hr in presence of 0.01% TX-100 by UV detection-based HPLC method.
A short description of data set [10]: Drug aggregation in deuterated phosphate buffer assessed as diffusion coefficient at 100 uM in presence of 0.001% TX-100 by DOSY NMR method. Type of data set: physicochemical. The essentials: (§3)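 DOSY at 600 MHz in deuterated phosphate buffer (50 mM, pH 8.0), using stimulated echo with bipolar gradient pulses and spoil gradients. 32 F1 increments of 32 scans, relaxation delay 1 s, acquisition 0.68 s, Δ 50 ms, δ 2.2 ms, 8192 points, 6009 Hz width. Diffusion coefficients taken from residual resonances of the compound.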

In data set [11] the target is T1, NAD-dependent protein deacetylase sirtuin-1 (Homo sapiens). Description: Inhibition of 8 nM N-terminal His6-tagged recombinant human SIRT1 expressed in Escherichia coli assessed as remaining activity at 100 uM using RHKK(Ac)W-NH2 as substrate by UV detection-based HPLC method relative to control. In a few lines: as §2
For data set [12] the target is unchanged. Description: Inhibition of 25 nM N-terminal His6-tagged recombinant human SIRT1 expressed in Escherichia coli at 100 uM using RHKK(Ac)W-NH2 as substrate after 1 hr by UV detection-based HPLC method relative to control. In a few lines:
as §1

The target is the same in data set [13]. Briefly: Activation of 50 nM N-terminal His6-tagged recombinant human SIRT1 expressed in Escherichia coli at low micromolar concentration using RHKK(Ac)W-NH2 as substrate after 30 mins in presence of 0.01% TX-100 by UV detection-based HPLC method relative to control. The essentials: as §1
A short description of data set [14]: Drug aggregation in deuterated phosphate buffer assessed as diffusion coefficient at 1 mM by DOSY NMR method. Type of data set: physicochemical. To be noted: 1000 µM. In a few lines:
as §3

Data set [15] is described as follows: Drug aggregation in deuterated phosphate buffer assessed as diffusion coefficient at 100 uM in presence of 0.01% TX-100 by DOSY NMR method. It is filed as physicochemical. The essentials:
as §3

Data set [16] in a line: Drug aggregation in deuterated phosphate buffer assessed as diffusion coefficient at 100 uM in presence of 1.5 uM bovine serum albumin by DOSY NMR method. Type of data set: physicochemical. In a few lines:
as §3

The nature of data set [17]: Drug aggregation in deuterated phosphate buffer assessed as diffusion coefficient at 100 uM by DOSY NMR method. Type of data set: physicochemical. In a few lines: as §3
Data set [18] deals with T1, NAD-dependent protein deacetylase sirtuin-1 (Homo sapiens). Briefly: Activation of 25 nM N-terminal His6-tagged recombinant human SIRT1 expressed in Escherichia coli at 100 uM using RHKK(Ac)W-NH2 as substrate after 1 hr in presence of 0.01% Tween 20 by UV detection-based HPLC method. In a few lines: as §2
Data set [19] concerns the target T2, NAD-dependent protein deacetylase sirtuin-1 (Homo sapiens, UniProt Q96EB6).
T2 sequence (Q96EB6 whole entry): T1 sequence (whole entry)
Description: Inhibition of human recombinant GST-fused SIRT1 expressed in Escherichia coli DH5-alpha using [3H]acetic acid labeled MPSDKTIGG as substrate after overnight incubation by liquid scintillation counting method.

Data set [20] deals with T3, NAD-dependent protein deacetylase sirtuin-2 (Homo sapiens, UniProt Q8IXJ6).
T3 sequence (Q8IXJ6 whole entry): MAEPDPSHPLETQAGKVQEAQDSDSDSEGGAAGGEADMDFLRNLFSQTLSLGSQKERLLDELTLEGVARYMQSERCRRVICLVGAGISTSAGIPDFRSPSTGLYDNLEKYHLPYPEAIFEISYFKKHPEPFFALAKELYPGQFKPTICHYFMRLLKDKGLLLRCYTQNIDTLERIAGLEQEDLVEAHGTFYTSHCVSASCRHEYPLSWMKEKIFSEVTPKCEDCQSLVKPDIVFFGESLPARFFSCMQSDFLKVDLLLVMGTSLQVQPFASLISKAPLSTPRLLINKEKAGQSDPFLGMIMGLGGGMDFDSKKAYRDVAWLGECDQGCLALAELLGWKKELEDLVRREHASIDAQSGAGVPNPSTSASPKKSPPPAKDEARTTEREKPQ
Briefly: Inhibition of human recombinant GST-fused SIRT2 expressed in Escherichia coli DH5-alpha using [3H]acetic acid labeled MPSDKTIGG as substrate after overnight incubation by liquid scintillation counting method.

The structures appear in SMILES notation. Activity calls are given as the source filed them. No cut-off for these calls is given here.

Consider `CC(C)=CCC[C@]1(C)[C@@H](CC=C(C)C)C[C@@]2(CC=C(C)C)C(=O)[C@]1(C(=O)C(C)C)C(=O)C(CC=C(C)C)=C2OCC(=O)O`, for which the inhibition result in data set [1] was “Active”. The outcome in data set [2] and in data set [3] was Active.
On to `CC(C)=CCC[C@]1(C)[C@@H](CC=C(C)C)C[C@]2(CC=C(C)C)C(=O)C(CC=C(C)C)=C(O)[C@@]1(C(=O)C(C)C)C2=O`, for which the inhibition result in [1] was “Active”. The result in [3] was Active.
With `CC1=CCC(C(=O)/N=C2\CC=C(S(=O)(=O)O)c3cc(S(=O)(=O)O)cc(S(=O)(=O)O)c32)=C/C1=N/C(=O)C1=CC=C/C(=N\C(=O)/N=C2\C=CC=C(C(=O)/N=C3/CC(C(=O)/N=C4\CC=C(S(=O)(=O)O)c5cc(S(=O)(=O)O)cc(S(=O)(=O)O)c54)=CC=C3C)C2)C1`, the inhibition entry in data set [4], in data set [5] and in data set [6] was “Active” each time.
Consider `CC(C)=CCC[C@]1(C)[C@@H](CC=C(C)C)C[C@]2(CC=C(C)C)C(=O)[C@@]1(CC=C(C)C)C(=O)C(C(=O)c1ccc(O)c(O)c1)=C2O` [GUTTIFERONE A], for which the result in data set [7], in data set [9], in [13] and in [18] was Active. For the same compound, the Activity was 158% in data set [8] and 1% in [11]. Also, in [1], the inhibition entry was “Active”. The D in data set [10] is listed as 2.298 ×10⁻¹⁰ m2/s; in [14] it was 2.246 ×10⁻¹⁰ m2/s; in data set [15], 1.808 ×10⁻¹⁰ m2/s; in [16] it was 1.61 ×10⁻¹⁰ m2/s; in data set [17], 2.706 ×10⁻¹⁰ m2/s. The fold change (FC) in data set [2] and in data set [3] was 2 throughout. For the same compound, the inhibition in data set [12] is 90%.
`CC(C)=CCC/C(C)=C/C[C@@H]1C[C@]2(CC=C(C)C)C(=O)[C@@](CC=C(C)C)(C(=O)C(C(=O)c3ccc(O)c(O)c3)=C2O)[C@@]1(C)CCC=C(C)C` [OBLONGIFOLIN C]: the IC50 in data set [19] is 9 µM; in [20], 22 µM.
